CHRM4 antagonist = human M4 muscarinic receptor antagonists, primary screen, CHO cells, Fluo-8 calcium fluorescence. Muscarinic acetylcholine receptor M4 (Homo sapiens), P08173. 0.73% of 360,000 active. AID 624125, 2012. inhibition, % at 3 µM. CHO-hM4 cells, ACh EC80;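 active = inhibition above its plate's cutoff, the mean inhibition of sample wells plus 3 SD, cut at about 27% in these data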;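 note: 0% = acetylcholine EC80 with DMSO and 100% = DMSO without agonist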
Target sequence (P08173 whole entry, looked up): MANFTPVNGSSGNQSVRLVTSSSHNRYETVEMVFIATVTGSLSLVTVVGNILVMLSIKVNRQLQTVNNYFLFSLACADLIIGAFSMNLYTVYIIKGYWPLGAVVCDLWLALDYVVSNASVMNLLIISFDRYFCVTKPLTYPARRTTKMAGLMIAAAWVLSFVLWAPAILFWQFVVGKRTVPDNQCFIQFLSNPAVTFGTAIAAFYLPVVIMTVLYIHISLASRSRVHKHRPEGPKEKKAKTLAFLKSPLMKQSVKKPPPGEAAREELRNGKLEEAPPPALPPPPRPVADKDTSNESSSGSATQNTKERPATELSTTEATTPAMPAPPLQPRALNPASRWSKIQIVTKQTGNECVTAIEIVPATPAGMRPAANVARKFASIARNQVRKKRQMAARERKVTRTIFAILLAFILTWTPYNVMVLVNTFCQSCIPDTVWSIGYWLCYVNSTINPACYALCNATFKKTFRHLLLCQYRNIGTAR
CHRM5 PAM = human M5 muscarinic receptor positive allosteric modulators, primary screen, CHO-K1 cells, Fluo-8 calcium fluorescence | CHO-K1 hM5, ACh EC20 PAM; 0% = ACh EC20, 100% = ACh EC100 | activation, % at 3 µM | 0.3% of 360,000 active | AID 624038, 2012;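 active = activation above the run cutoff, the mean activation of all test compounds plus 3 SD, cut at about 18% in these data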
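Test system: CHO-K1 hM5 cells / Doses: single-point, 3 µM nominal / Times: Post-acetylcholine fluorescence recording 140 s / Technique: Fluo-8 calcium fluorescence / Measure: Max/basal fluorescence ratio as % of EC20–EC100 ACh window / Benchmarks: low control EC20 acetylcholine (0%), high control EC100 acetylcholine (100%) / Replicates: one well per compound, no replicates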
CHRM5 agonist = human M5 muscarinic receptor agonists, primary screen, CHO-K1 cells, Fluo-8 calcium fluorescence | Muscarinic acetylcholine receptor M5 (Homo sapiens), P08912 | CHO-K1 hM5 cells; 0% DMSO wells, 100% maximal acetylcholine response | activation, % at 3 µM | 0.19% of 360,000 active | AID 624037, 2012;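 active = activation above the run's mean over test compounds plus 3 SD, cut at about 23% in these data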;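 note: signal is peak over basal fluorescence ratio across the kinetic read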
CHRM5 antagonist = human M5 muscarinic receptor antagonists, primary screen, CHO cells, Fluo-8 calcium fluorescence; 0.59% of 360,000 active; CHO-hM5 cells, ACh EC80; Muscarinic acetylcholine receptor M5 (Homo sapiens), P08912; inhibition, % at 3 µM;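 active = inhibition above a per-plate cutoff, the mean of that plate's test compounds plus 3 SD, cut at about 27% in these data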;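 note: 0% = acetylcholine EC80 with DMSO and 100% = DMSO without agonist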
CHRM4 PAM = human M4 muscarinic receptor positive allosteric modulators, primary screen, CHO-K1 cells, Fluo-8 calcium fluorescence; activation, % at 3 µM; 0.4% of 360,000 active; Muscarinic acetylcholine receptor M4 (Homo sapiens), P08173; CHO-K1 hM4/Gqi5, ACh EC20; 0% = ACh EC20, 100% = maximal ACh;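 active = activation above its plate's cutoff, the mean activation of sample wells plus 3 SD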
CHRM4 agonist = human M4 muscarinic receptor agonists, primary screen, CHO-K1 cells, Fluo-8 calcium fluorescence; activation, % at 3 µM; Muscarinic acetylcholine receptor M4 (Homo sapiens), P08173; AID 624127, 2012; CHO-K1 hM4/Gqi5; vehicle 0%, full acetylcholine response 100%; 0.14% of 360,000 active;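 active = activation above the run mean over all test wells plus 3 SD, cut at about 32% in these data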;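 note: peak over basal fluorescence ratio per well then scaled between controls; 0% = DMSO wells and 100% = acetylcholine at EC100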
* marks the source's active call; other numbers are inactive results. Hits are enriched below; roughly 1.8% of the tested compounds scored in any of these assays.

SMILES	CHRM4 antagonist	CHRM5 PAM	CHRM5 agonist	CHRM5 antagonist	CHRM4 PAM	CHRM4 agonist
CCN(CC)S(=O)(=O)c1cccc(NC(=O)CN2C(=O)NC3(CCC(C)CC3)C2=O)c1 (stereo unspecified)	-8	-3	1	-2	5	0
O=Cc1ccc(-c2ccccc2C(=O)O)o1	2	-5	0	11	1	1
Cc1nc2sccn2c(=O)c1S(=O)(=O)Nc1ccc(N2CCN(S(C)(=O)=O)CC2)cc1	18	-15	-1	34*	-16	19
CC1CCCCN1CC(=O)Nc1ccc(N2CCCCCC2)cc1 (stereo unspecified)	5	-7	-12	-3	-14	2
c1ccc(CCNc2ccnc3cc4ccccc4cc23)cc1	21	-33	-5	36*	-16	10
CN1/C(=C/C=C(C#N)C#N)C(C)(C)c2ccccc21	-6	9	2	1	-7	0
COc1ccc(CCNC(=O)COC(=O)C2CC2)cc1OC	-18	20*	0	-13	3	1
S=c1[nH]nc(-c2ccncc2)n1/N=C/C=C/c1ccccc1	-8	2	19	1	11	0
COc1ccc(C(=O)Oc2ccc3oc(=O)sc3c2)cc1	58*	-1	1	9	-23	5
N#C/C(=C\Nc1ccc2cn[nH]c2c1)c1nc(-c2ccccc2)cs1	-3	-3	1	4	3	1
O=[N+]([O-])c1cccc(-c2nnc(C3CC3)o2)c1	-12	36*	11	15	16	0
COc1cc(-n2c(=O)c3ccccc3n(Cc3ccccc3)c2=O)cc(OC)c1OC	-2	30*	3	30*	2	0
Cc1cccnc1C(NC(=O)C1CCN(Cc2ccc(Oc3ccccc3)cc2)CC1)c1ccccc1 (stereo unspecified)	29*	-19	-3	16	-13	3
O=C(/C=C/c1ccc(F)cc1)NC(=S)NNC(=O)c1cnccn1	30*	2	2	0	13	1
COc1ccc(NC(=O)C2CCN(C(=O)c3cccs3)CC2)cc1OC	-6	0	-6	4	3	0
CN(C)CCOC(c1ccc(Cl)cc1)c1ccccn1 (stereo unspecified)	4	-18	-1	15	-10	0
CCOc1cc(/C=C2\CCCc3c2nc2ccccc2c3C(=O)O)ccc1OC	4	-8	16	6	-10	44*
CC(C)CN(C(=O)COC(=O)CCc1c[nH]c2ccccc12)c1c(N)n(Cc2ccccc2)c(=O)[nH]c1=O	0	1	1	7	2	2
CCOC(=O)c1oc2ccccc2c1NC(=O)C(C)(C)C	-6	5	-1	6	5	-1
CC(C)(C)C1CCC(=O)N(CCC#N)CC1 (stereo unspecified)	-1	-3	2	1	9	2
Cc1ccc(C(OCC(C)(C)C[N+](C)(C)C)c2ccccc2)cc1 (stereo unspecified)	52*	-21	-11	94*	-21	2
COc1ccc(COc2cccc3ccc(C)nc23)cc1F	-4	-5	2	0	1	9
O=c1[nH]c(=S)[nH]cc1Oc1ccccc1	15	1	3	-2	3	4
Cc1cc(C)cc(NS(=O)(=O)c2cc(Br)cnc2N)c1	-2	-3	-6	4	-6	1
COC(=O)c1cnn(-c2ccccc2)c1C(OC)OC	-11	22*	7	-12	8	2
SMILES	CHRM4 antagonist	CHRM5 PAM	CHRM5 agonist	CHRM5 antagonist	CHRM4 PAM	CHRM4 agonist
Cc1ccc(N(CC(=O)N2CCCCCC2)S(C)(=O)=O)c(C)c1	2	-3	0	15	5	0
CCCS(=O)(=O)NC(=O)C1(C)CCCN(C(=O)c2ccc(C(=O)OC)cc2)C1 (stereo unspecified)	4	-2	-1	6	2	1
O=C(NC(NC(=S)Nc1ccc(Cl)cc1)C(Cl)(Cl)Cl)c1ccco1 (stereo unspecified)	0	-16	9	20	-1	12
CCCC(=O)N1CCN(c2nc3ccc(Br)cc3s2)CC1	1	-8	2	7	29*	13
O=C(c1ccccc1NS(=O)(=O)c1ccc(Br)cc1)N1CCOCC1	-5	-3	0	18	7	1
COC(=O)c1ccc(Oc2ccc3nnc(C)n3n2)cc1	7	5	3	-1	12	0
O=C(NCC(O)c1nc2ccccc2[nH]1)c1cc2ccccc2[nH]1 (stereo unspecified)	6	-6	0	15	-6	2
O=C(NCc1ccc(F)cc1)c1cc(C2CCCCN2C(=O)OCCF)on1 (stereo unspecified)	9	-2	0	5	-6	1
CC(=O)c1ccc(NC(=O)c2ccc(C)c(S(=O)(=O)N3CCOCC3)c2)cc1	-18	-10	2	3	-5	18
CCN1CCN(CC(=O)N2c3ccccc3CC2C)CC1 (stereo unspecified)	3	6	-2	-9	2	0
O=C(Nc1nc2nccc(-c3ccccc3)n2n1)c1ccccc1	100*	-3	-3	11	-16	-1
Cc1sc2nc(CN3CCCC3)nc(N3CCC(C(N)=O)CC3)c2c1C	22	7	-6	8	31*	4
CCOc1ccc(/C=N/NC(=O)c2nnn(-c3nonc3N)c2-c2cccs2)cc1	3	6	33*	7	-2	33*
CC(S(=O)(=O)c1ccccc1)S(=O)(=O)c1ccccc1	-1	-3	-1	16	-1	1
COc1ccc(NC(=O)COC(=O)CC2CC3CCC2C3)c([N+](=O)[O-])c1 (stereo unspecified)	1	2	1	-6	21*	0
Cc1sc2ncnc(N3CCC(C(=O)Nc4ccc(C#N)cc4)CC3)c2c1C	1	1	3	0	24*	3
Cc1ccccc1CNC(=O)c1ccccc1NS(C)(=O)=O	-3	19*	-4	-4	2	1
Clc1ccc(CNc2ncnc3[nH]ncc23)c(Cl)c1	1	-9	2	14	0	5

Screening data deposited in PubChem BioAssay by The Scripps Research Institute Molecular Screening Center.
